Data published in ChEMBL document CHEMBL1125932 (1991).
Converted amounts (≈) assume the structure as drawn.

Tests used:
Format in all cases: functional
ESM [1] = assay: Concentration required to cause 50% reduction in cellular DNA synthesis in ESM cells; details: Homo sapiens; read-out: MIC
Method in brief: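 In ESM cells, cellular DNA synthesis was monitored by incorporation of [methyl-3H]dThd. The value is the concentration causing a 50% reduction in incorporation.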

ESM [2] = assay: Concentration required to cause a microscopically detectable alteration of normal cell morphology in ESM cells; details: Homo sapiens
Method in brief: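 ESM cells were examined under the microscope. The value is the minimum concentration causing a microscopically detectable change in normal cell morphology.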

ESM [3] = assay: Concentration required to inhibit HSV-1 (F) induced cytopathogenicity in ESM cells by 50%; details: Homo sapiens; read-out: MIC
Method in brief: (§1)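 Embryonic skin-muscle (ESM) cell cultures were infected with 100 CCID50 of virus (1 CCID50 being the infective dose for 50% of cultures).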

ESM [4] = assay: Concentration required to inhibit HSV-1 (KOS) induced cytopathogenicity in ESM cells by 50%; details: Homo sapiens; read-out: MIC; method in brief: as §1
ESM [5] = assay: Concentration required to inhibit HSV-1 (McIntyre) induced cytopathogenicity in ESM cells by 50%; details: Homo sapiens; read-out: MIC; method in brief: as §1
ESM [6] = assay: Concentration required to inhibit HSV-2(196) induced cytopathogenicity in ESM cells by 50%; details: Homo sapiens; read-out: MIC; method in brief: as §1
ESM [7] = assay: Concentration required to inhibit HSV-2(G) induced cytopathogenicity in ESM cells by 50%; details: Homo sapiens; read-out: MIC; method in brief: as §1
ESM [8] = assay: Concentration required to inhibit HSV-2(lyons) induced cytopathogenicity in ESM cells by 50%; details: Homo sapiens; read-out: MIC; method in brief: as §1
ESM [9] = assay: Concentration required to inhibit TK-HSV-1 (B2006) induced cytopathogenicity in ESM cells by 50%; details: Homo sapiens; method in brief: as §1
ESM [10] = assay: Concentration required to inhibit TK-HSV-1 ([…]) induced cytopathogenicity in ESM cells by 50%; details: Homo sapiens; method in brief: as §1
ESM [11] = assay: Concentration required to inhibit VV induced cytopathogenicity in ESM cells by 50%.; details: Homo sapiens; method in brief: as §1
HEL [12] = assay: Concentration required to inhibit CMV (AD-169) induced cytopathogenicity in HEL cells by 50%; details: Homo sapiens; read-out: MIC
HEL [13] = assay: Concentration required to inhibit CMV (Davis) induced cytopathogenicity in HEL cells by 50%; details: Homo sapiens
HEL [14] = assay: Concentration required to inhibit TK-VZV (07-1) induced cytopathogenicity in HEL cells by 50%; details: Homo sapiens; read-out: MIC
HEL [15] = assay: Concentration required to inhibit TK-VZV (YSR) induced cytopathogenicity in HEL cells by 50%; details: Homo sapiens
HEL [16] = assay: Concentration required to inhibit VZV (YS) induced cytopathogenicity in HEL cells by 50%; details: Homo sapiens; read-out: MIC
HEL [17] = assay: Concentration required to inhibit VZV (oka) induced cytopathogenicity in HEL cells by 50%; details: Homo sapiens; read-out: MIC
HEL [18] = assay: Concentration required to cause 50% reduction in HEL cell growth.; details: Homo sapiens; read-out: MIC
ESM [19] = assay: Concentration required to inhibit VV induced cytopathogenicity in ESM cells by 50%; details: Homo sapiens; method in brief: as §1
HEL [20] = assay: Concentration required to cause 50% reduction in HEL cell growth; details: Homo sapiens

| Structure (SMILES) | IC50 (DNA synthesis inhibition) (ESM [1]) [µg/mL] | MIC (ESM [2]) [µg/mL] | EC50 (ESM [3]) [µg/mL] | 50% inhibitory concentration against virus-induced cytopathogenicity (EC50) (ESM [4]) [µg/mL] | EC50 for inhibiting virus-induced cytopathogenicity (ESM [5]) [µg/mL] | EC50 (ESM [6]) [µg/mL] | EC50 (ESM [7]) [µg/mL] | EC50 (50% inhibition of virus cytopathogenicity) (ESM [8]) [µg/mL] | MIC (ESM [9]) [µg/mL] | MIC (ESM [10]) [µg/mL] | MIC (ESM [11]) [µg/mL] | EC50 (HEL [12]) [µg/mL] | MIC (HEL [13]) [µg/mL] | EC50 (HEL [14]) [µg/mL] | MIC (HEL [15]) [µg/mL] | EC50 (HEL [16]) [µg/mL] | EC50 (HEL [17]) [µg/mL] | 50% cell growth inhibitory concentration (CC50) (HEL [18]) [µg/mL] | MIC (ESM [19]) [µg/mL] | MIC (HEL [20]) [µg/mL] |
| --- | --- | --- | --- | --- | --- | --- | --- | --- | --- | --- | --- | --- | --- | --- | --- | --- | --- | --- | --- | --- |
| Cc1cn2c(O)c3ncn(COCCO)c3nc2n1 | > 200 | > 400 | 0.7 (≈ 2.66 µM) | 0.7 | 1 | 0.7 (≈ 2.66 µM) | 2 (≈ 7.6 µM) | 0.4 | > 400 | > 400 | > 400 | 200 (≈ 760 µM) | > 400 | 400 (≈ 1520 µM) | > 400 | 25 (≈ 95 µM) | 20 (≈ 76 µM) | > 200 | – | – |
| OCC(CO)OCn1cnc2c(O)n3ccnc3nc21 | > 200 | > 400 | 0.7 (≈ 2.51 µM) | 0.7 | 0.7 | 2 (≈ 7.16 µM) | 2 (≈ 7.16 µM) | 0.7 | > 400 | 150 (≈ 537 µM) | > 400 | 150 (≈ 537 µM) | 200 (≈ 716 µM) | 400 (≈ 1430 µM) | 300 (≈ 1070 µM) | > 400 | 400 (≈ 1430 µM) | > 200 | – | – |
| OCCOCn1cnc2c(O)n3ccnc3nc21 | > 200 | > 400 | 4 (≈ 16 µM) | 20 | 20 | 70 (≈ 281 µM) | 20 (≈ 80.2 µM) | 10 | > 400 | > 400 | > 400 | > 400 | > 400 | > 400 | > 400 | > 400 | > 400 | > 200 | – | – |
| CCOC(Cn1c(N)nc2c(ncn2COC(CO)CO)c1=O)OCC | > 100 | > 400 | 20 (≈ 53.9 µM) | 70 | 20 | 70 (≈ 188 µM) | 70 (≈ 188 µM) | 20 | > 400 | > 400 | > 400 | > 400 | > 400 | > 400 | > 400 | > 400 | > 400 | > 200 | – | – |
| OC[C@H]1OC(n2cnc3c(O)n4ccnc4nc32)[C@H](O)[C@@H]1O (some centres not stated) | 150 (≈ 488 µM) | > 400 | > 400 | > 400 | > 400 | > 400 | > 400 | > 400 | > 400 | > 400 | – | 400 (≈ 1300 µM) | 400 (≈ 1300 µM) | > 400 | > 400 | > 400 | > 400 | – | > 400 | > 200 |
| CCOC(Cn1c(N)nc2c(ncn2C2O[C@H](CO)[C@@H](O)[C@H]2O)c1=O)OCC (some centres not stated) | > 200 | > 400 | 100 (≈ 250 µM) | > 400 | 100 | > 400 | > 400 | 100 | > 400 | > 400 | > 400 | > 400 | > 400 | > 200 | > 200 | > 200 | > 200 | > 200 | – | – |
| Cc1cn2c(O)c3ncn(C4O[C@H](CO)[C@@H](O)[C@H]4O)c3nc2n1 (some centres not stated) | 150 (≈ 467 µM) | > 400 | > 400 | > 400 | > 400 | > 400 | > 400 | > 400 | > 400 | > 400 | – | > 200 | > 200 | > 200 | > 200 | > 200 | > 200 | – | > 400 | > 200 |
| CCOC(Cn1c(N)nc2c(ncn2COCCO)c1=O)OCC | > 200 | > 400 | 70 (≈ 205 µM) | > 400 | > 400 | 20 (≈ 58.6 µM) | > 400 | 20 | > 400 | > 400 | > 400 | > 400 | > 400 | > 400 | > 400 | > 400 | > 400 | > 200 | – | – |
| Cc1cn2c(O)c3ncn(COC(CO)CO)c3nc2n1 | > 200 | > 400 | 0.07 (≈ 0.239 µM) | 0.07 | 0.07 | 0.07 (≈ 0.239 µM) | 0.07 (≈ 0.239 µM) | 0.07 | 200 (≈ 682 µM) | 20 (≈ 68.2 µM) | > 400 | 4 (≈ 13.6 µM) | 5 (≈ 17 µM) | 15 (≈ 51.1 µM) | 50 (≈ 170 µM) | 10 (≈ 34.1 µM) | 4 (≈ 13.6 µM) | > 200 | – | – |
| Nc1nc2c(ncn2COCCO)c(=O)[nH]1 [ACYCLOVIR] | – | 400 (≈ 1780 µM) | – | – | – | – | – | – | 100 (≈ 444 µM) | 40 (≈ 178 µM) | > 200 | – | 15 (≈ 66.6 µM) | – | – | – | – | – | – | – |
| Nc1nc2c(ncn2COC(CO)CO)c(=O)[nH]1 [GANCICLOVIR] | – | > 400 | – | – | – | – | – | – | 7 (≈ 27.4 µM) | 1 (≈ 3.92 µM) | 20 (≈ 78.4 µM) | – | 1 (≈ 3.92 µM) | – | – | – | – | – | – | – |
